# Assay outcomes from PubChem.
# Only some compounds are listed: those with a hit (about 1.9% of all), similar ones and a draw of the others.
# TAG inh – reduces triacylglycerol accumulation in H9c2 cells | Nile Red lipid (TAG) fluorescence; cells loaded with 200 µM oleic acid | inhibition, % at 12.5 µM | 230,000 compounds, 0.66% hits | AID 651582;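 active = pattern-corrected inhibition of lipid staining of at least 50% with the nuclear-stain viability signal not falling by more than 50%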;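 also: 0% = DMSO wells and 100% = triacsin C control wells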
# APP transl inh – APP translation inhibition. inhibition, % at 2 µM. SH-SY5Y APP 5'UTR-luciferase reporter, luminescence. 190,000 compounds, 0.82% hits. AID 1285;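 active = inhibition above a set limit, derived from the sample mean plus 3 SD, cut at about 45% in these data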
# aSyn UTR inh – MLPCN primary screen, SNCA 5' untranslated region | alpha-synuclein 5'UTR reporter, inhibitor activity | 300,000 compounds, 0.82% hits | AID 1813 | inhibition, % (tested at 7.5 µM); in the data active = inhibition above about 60%;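 also: H4 neuroglioblastoma cells stably carrying SNCA 5'UTR luciferase fusion; 0% = DMSO wells and 100% = positive control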
# Jurkat NFkB inh – lowers PMA/ionomycin-induced NF-kB signal in Jurkat cells. inhibition, % at 4 µM. 330,000 compounds, 0.53% hits. PMA/ionomycin-induced NF-kB luciferase reporter, luminescence; in the data active = inhibition above about 50%
# Lipid droplet – modulators of hepatic lipid droplet formation; AID 1656; 240,000 compounds, 0.4% hits; AML12 mouse hepatocytes, oleate lipid droplets, BODIPY imaging; inhibition, % at 6.5 µM;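 active = lipid droplet intensity inhibited by at least 50%, with more than 500 cells counted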
#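 Assay system: AML12 hepatocytes (mouse) / Also added: 100 µM oleic acid challenge / Times: overnight treatment with compound plus oleate / Detection: high-content imaging of BODIPY-stained droplets and DAPI nuclei / Evaluation: % inhibition of lipid droplet signal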
# 697 NFkB inh – lowers PMA/ionomycin-induced NF-kB signal in 697 B cells. 697 B-cell NF-kB luciferase reporter, 16 h. inhibition, % at 4 µM. 330,000 compounds, 0.33% hits; in the data active = inhibition above about 35%
# * hit, by the source's call; . = no result given.
SMILES,TAG inh,APP transl inh,aSyn UTR inh,Jurkat NFkB inh,Lipid droplet,697 NFkB inh
CCCCOc1ccc(S(=O)(=O)NC(=O)C2(C)CCN2C(=O)CCc2ccccc2)cc1 (stereo unspecified),-7.3,.,.,.,.,.
CCCCCCCCCCOC(=O)Cn1c(COc2cccc(C)c2)[n+](C)c2ccccc21,.,.,64.8*,35.1,-80.0,5.9
CCNC(=O)C1(C)CCCN(C(=O)c2cc(C)n(C(C)(C)C)n2)C1 (stereo unspecified),7.0,.,.,.,.,.
CCCNC(=O)c1ccc2c(=O)c(O)c(-c3ccc(F)cc3)[nH]c2c1,17.1,.,80.7*,4.7,33.0,-22.1
CC(=O)Nc1ccc(SCC(=O)c2cc(C)n(Cc3cccs3)c2C)cc1,-20.5,-112.1,68.4*,-22.3,.,-234.9
CN(C(=O)c1ccccc1C(=O)OCC(=O)Nc1ccc(S(N)(=O)=O)cc1)c1ccccc1,17.3,.,-17.1,-13.5,.,-27.4
O=C(/C=C/c1ccc(F)cc1)NC(=S)NNC(=O)c1cnccn1,10.2,.,95.5*,-14.3,10.4,-60.6
CCNC(=S)N/N=C/c1ccc(C(=O)O)cc1,-8.1,-0.3,-25.7,3.3,3.1,1.6
CCOC(=O)C1CCN(C(=O)CCc2c(C)nc3cc(-c4ccccc4)nn3c2C)CC1,-10.7,22.9,66.5*,23.5,.,29.2
COc1cc2c(cc1OC)-c1cc(Nc3ccccc3)nc(=O)n1CC2,10.9,.,6.5,4.2,-8.7,4.6
CC(C)(C)C1CCC(CN2C(Nc3ccccc3)=NC[C@@H]2Cc2ccccc2)CC1 (stereo partly specified),113.4*,.,.,-20.4,.,-9.9
O=C(/C=C/Nc1ccccc1F)c1ccc(Br)cc1,.,-224.2,-48.7,.,0.6,.
CCCOC(=O)c1ccc(NC(=O)/C=C/c2cccs2)cc1,.,-37.5,-209.0,-131.0,80.0*,-154.1
COc1ccc(Br)cc1/C=C/C(=O)Nc1ccc2ccccc2c1,.,-0.5,-91.2,-22.7,52.2*,-4.9
Nc1ccc(N=Nc2ccccc2)c2ccccc12,.,.,-8.4,-20.7,22.3,-3.6
CCCC(=O)Nc1sc2c(c1C#N)CCCCC2,.,-14.2,-166.6,-63.0,-8.8,-63.6
COc1cnc(-c2ccccn2)nc1NC(C)C,-9.6,39.8,98.2*,12.4,-21.2,-5.2
O=C(CNC(=O)c1ccc(Cl)cc1)c1ccc(Br)cc1,.,.,-7.6,14.8,.,6.2
CN(CC1CCCO1)S(=O)(=O)c1ccc(C(=O)Nc2nc(-c3ccccn3)cs2)cc1 (stereo unspecified),2.0,74.0*,.,25.4,16.4,-31.5
N#C/C(=N/Nc1ccc([N+](=O)[O-])cc1)C(=N)N1CCCCC1,6.1,-174.0,-85.6,.,-11.8,.
COCCn1c(=O)c2c(nc3n2CC(C)CN3CCc2ccccc2)n(C)c1=O (stereo unspecified),.,.,67.2*,-5.2,-5.4,1.9
Nc1ccc(N2CCCCC2)cc1N1CCCCC1,4.3,3.6,84.6*,-7.8,.,-50.4
CCCCC(=O)OCC(=O)Nc1ccc(SC(F)F)cc1,-6.5,0.1,.,4.9,-10.8,19.9
CC(C)Nc1ccc(Nc2ccnc3cc4ccccc4cc23)cc1,128.8,.,98.7*,-3.3,-0.1,-29.7
COc1cccc(CSc2nc3ccccc3cc2C=O)c1,-72.0,89.2*,71.0*,49.1,.,-7.5
SMILES,TAG inh,APP transl inh,aSyn UTR inh,Jurkat NFkB inh,Lipid droplet,697 NFkB inh
CC(C)N1CCCC(C)(C(=O)Nc2nc3ccccc3[nH]2)C1 (stereo unspecified),10.6,.,.,.,.,.
COc1cccc(NC(=O)CN(C)C(=O)C(C)Sc2ccccc2)c1 (stereo unspecified),-11.4,.,.,6.2,.,-2.5
CC(=O)c1cccc(NC(=O)CN2C(=O)COc3ccc(S(=O)(=O)N4CCOCC4)cc32)c1,.,.,73.0*,15.1,-1.6,15.7
Cc1c(O)c(=O)ccn1Cc1ccccc1,-8.2,26.1,68.1*,3.9,.,14.3
Cc1nc2ccccc2c(=O)n1/N=C/c1c(O)ccc2oc3c(c12)CCCC3,-15.6,5.6,85.7*,22.1,9.4,5.6
O=C(NCCC1=CCCCC1)C1CCC(CNc2nc(=S)[nH]c3ccccc23)CC1 (stereo unspecified),-22.6,18.3,98.6*,0.2,-3.8,-0.7
Cc1csc(NC(=O)c2cc3c(s2)CCCCC3)n1,12.9,-128.6,91.9*,-89.6,1.7,-70.0
